ChEMBL document CHEMBL4513216, “Probing the Open Global Health Chemical Diversity Library for Multistage-Active Starting Points for Next-Generation Antimalarials” (ACS Infect Dis, 2020)

Test: Toxicity liver stage against HepG2, at 10uM
Assay type: cell-based
Set-up: test concentration 10 uM, cell line HepG2-A16-CD81EGFP
Details: human, HepG2-A16-CD81EGFP cells; read-out: INHIBITION
How it was run: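 Uninfected HepG2-A16-CD81EGFP cells, 3 × 10^3 per well, 1536-well, plated on prespotted compound at 10 μM final, parasite-free screening media added to match infected plates; puromycin 10 μM positive, DMSO 0.5% negative; run in parallel with 48 h PbLuc assay at 37 °C, 5% CO2; viability by CellTiter-Glo luminescence, normalized to controls.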

Row | Compound | cytotoxicity at 10 µM
1 | Cc1c(Cl)cccc1NC(=O)c1nc[nH]n1 | -7.93%
2 | CS(=O)(=O)c1ccc(O[C@H]2COCCN(C(=O)c3ccno3)C2)cc1 | 0.0962%
3 | N#Cc1cccc(C(=O)Nc2ccc([C@@H](O)[C@H]3COCC(=O)N3)cc2)c1 | -4.25%
4 | O=C(c1cc(CC2(NC3CCCCC3)COC2)no1)N1CCCCC1 | 7.65%
5 | CCCNC(=O)CCC(=O)n1nc(C)c2ccccc21 | 1.23%
6 | CC(C)c1sc(Cl)nc1C(=O)N1CCN(c2ccccc2)CC1 | -87.6%
7 | O=c1[nH]c2c(-c3ccccn3)nsc2c(=O)n1CC1CCCO1 (stereo not given) | 9.26%
8 | COc1ccc(F)cc1S(=O)(=O)N1CCC(OC)CC1 | -3.97%
9 | CS(=O)(=O)C1CCN(S(=O)(=O)c2ccc(F)c(F)c2)CC1 | -10.4%
10 | COc1cc(N2C[C@H]3CN(C(=O)c4cnccn4)C[C@H]3C2)ncn1 | -141%
11 | COc1nn(C)c2c1CCCN(S(=O)(=O)c1cccs1)C2 | -112%
12 | CCNC(=O)N1CCC2(C1)c1ccccc1S(=O)(=O)N2CCOC (stereo not given) | -151%
13 | COC(=O)c1cc2c(OC)c(C)c(OC)cc2[nH]1 | -12.8%
14 | CC(C)n1[nH]c(=O)c2c1NC(=O)CC2c1ccc(C#N)cc1 (stereo not given) | 3.92%
15 | CC(C)(C)n1ncc2c1NC(=O)CC2c1ccc(C#N)cc1 (stereo not given) | -1.26%
16 | O=C(c1cscn1)N1C[C@@H]2[C@@H](C1)OCC(=O)N2CC1CCCC1 | -10.2%
17 | CCNC(=O)c1ncn2c1CN(C)S(=O)(=O)c1ccccc1-2 | -10.1%
18 | CCN(CC)CCCNC(=O)C(C)n1cc(Br)cn1 (stereo not given) | -3.33%
19 | Clc1ccc2nncc(N3CCCCC3)c2c1 | -4.34%
20 | CC(C(=O)N1CCc2ccccc2C1)n1cc(Br)cn1 (stereo not given) | -8.77%
21 | O=C(c1ccccc1F)N1CCCC1Cn1c(=O)oc2ccccc21 (stereo not given) | 4.49%
22 | CS(=O)(=O)N1CCN(C(=O)c2cncs2)CC(C(N)=O)C1 (stereo not given) | 2.9%

Row | Compound | cytotoxicity at 10 µM
23 | O=C1N[C@H]2OCCC[C@H]2[C@H](c2ccc(C(=O)O)cc2)N1 | -2.51%
24 | CC(=O)Nc1ccc(CCC2(NC(=O)C3CCCO3)CCCCC2)cn1 (stereo not given) | 1.6%
25 | Nc1nccnc1CC1CCCN(Cc2cccc3[nH]ccc23)C1 (stereo not given) | 0.994%
26 | O=C(NCCNC1CCCC1)c1cccs1 | -0.579%
27 | Fc1ccccc1-c1nccnc1C1CCCNC1 (stereo not given) | -25.7%
28 | COCCN1CCCC(Cc2ccc(N3CCOCC3)nn2)C1 (stereo not given) | -17.9%
29 | Cc1ccc(-c2cc(N)c(=O)n(C(C)C(=O)NCC3CCCCC3)n2)s1 (stereo not given) | -13.9%
30 | Cc1noc(C)c1-c1cncc(C2CCCN2Cc2cc[nH]n2)n1 (stereo not given) | 13%
31 | Cc1cc(C2CCCN2C(=O)c2csc(-c3cnn(C)c3)n2)on1 (stereo not given) | 15.6%
32 | Cc1cccc(-c2ccc(C(=O)N3CCN(C(C)C)CC3)c(=O)[nH]2)c1 | -3.27%
33 | COCCS(=O)(=O)N(Cc1ccsc1)c1ccccc1 | -4.76%
34 | CN(C)c1ncccc1N(C)C(=O)Cn1cc(-c2ccccc2)nn1 | -2.2%
35 | CC(Oc1ccc(C(=O)NCCNS(C)(=O)=O)cn1)c1ccccc1 (stereo not given) | 7.44%
36 | O=C(CCc1ccc(C(F)(F)F)cc1)N1CCCS1(=O)=O | 4.37%
37 | CC(C)COc1cncc(N2CCCN(CC(F)(F)F)CC2)n1 | 4.29%
38 | CCNc1cc2c(nn1)CCN(C(=O)C1Cc3ccccc3S1)C2 (stereo not given) | -1.4%
39 | O=C(Cn1cccc2oc(=O)nc1-2)NCC1Cc2ccccc2O1 (stereo not given) | -7.79%
40 | CC(C)c1nc(C2CCCN(C(=O)CN(C)S(C)(=O)=O)C2)no1 (stereo not given) | -0.304%
41 | O=C(c1ccoc1)N(Cc1ccccn1)C1CC1 | -15%
42 | CN(CC(=O)N1CCN(c2cnccn2)CC1)c1ccc(Cl)cn1 | -0.487%
43 | Cc1nnc2n1CCN(C(=O)c1ccn(-c3cccc(F)c3)n1)C2 | -144%
44 | CCc1nnc2n1CCN(C(=O)c1cn(-c3ccccc3)nn1)C2 | -141%

Row | Compound | cytotoxicity at 10 µM
45 | CC(C)c1ncncc1C(=O)NCCN1CCOCC1 | -0.103%
46 | CSCC(C)N(C)C(=O)c1nn(-c2ccc(F)cc2C)cc1O (stereo not given) | 0.618%
47 | CN1CCC(N(C)C(=O)CSc2ccc(F)c(F)c2)C1=O (stereo not given) | -5.89%
48 | Cc1n[nH]c(C(=O)N2CCCC(C)CC2)c1Br (stereo not given) | -1.74%
49 | Cc1ccc(CNC(=O)NC(C)CCS(C)(=O)=O)cc1F (stereo not given) | -146%
50 | CCC(CNS(C)(=O)=O)Oc1ccccc1C (stereo not given) | 17.3%
51 | CCN(C(=O)CN1CCC(c2ccccc2)C1)C1CC1 (stereo not given) | 9.4%
52 | O=C(c1ccc(Sc2ccccn2)cc1)N1CCCSCC1 | 11.5%
53 | CCCn1cc(NC(=O)c2cccc3cccnc23)ccc1=O | -4.73%
54 | COc1ccc(C)cc1NS(=O)(=O)c1ccc(CCNC(C)=O)s1 | 0.549%
55 | CC(C)N(Cc1ccccn1)C(=O)CCOc1cccc(F)c1 | 4.58%
56 | Cc1cccc(CN(Cc2ccccn2)S(=O)(=O)N(C)C)c1 | -1.74%
57 | CCOC(=O)NC1CCCN(Cc2ccc(-n3cncn3)c(C)c2)C1 (stereo not given) | 2.12%
58 | Cc1nnc(SCCC(=O)N(C)Cc2c(F)cccc2Cl)[nH]1 | 1.69%
59 | NC(=O)C1CCCN1Cc1ccccc1NC(=O)Cc1cccc(F)c1 (stereo not given) | 7.31%
60 | CCOCc1nnc(NCc2cccnc2)o1 | 10.9%
61 | O=C(c1cnc2[nH]c(=O)[nH]c(=O)c2c1)N1CCCC1C1CCCCC1 (stereo not given) | -5.94%
62 | COCCn1cc(C(=O)N2CCCC2c2cccc(F)c2)ccc1=O (stereo not given) | -3.48%
63 | CCCS(=O)(=O)NCc1cccnc1OCC | -7.87%
64 | O=C(NC1CC1)N1C[C@@H]2CCN(C(=O)c3cscn3)[C@@H]2C1 | -0.025%
65 | Cc1nnc([C@@]23CCO[C@@H]2CCN(Cc2cccc4ccccc24)C3)o1 | -103%
66 | O=C(c1ncccn1)N1C[C@@H]2CN(Cc3cccnc3)CCO[C@@H]2C1 | 7.67%

Row | Compound | cytotoxicity at 10 µM
67 | Cc1ccc2c(c1)SCC(=O)N2CC(=O)N1CCCC1c1cc(C)on1 (stereo not given) | 1.28%
68 | CSCC(=O)N1C[C@H](c2ccc(C)o2)[C@@H](N)C1 | 6.6%
69 | CC(C)Oc1ccc(CN2CCC(Cc3nnc(CO)n3C)CC2)cc1 | 1.24%
70 | CCC1CN(Cc2nnc(C3CC3)o2)CCC(=O)N1Cc1ccccc1 (stereo not given) | 0.0723%
71 | O=C(NCCSc1ccccc1)[C@H]1CNC[C@@H](C(=O)N2CCOCC2)C1 | -3.03%
72 | O=C(O)C1CN(Cc2cccc(-c3ccccn3)c2)CCO1 (stereo not given) | -10.5%
73 | CCN1CCC(NN2CCN(C)CC2)CC1 | 0.935%
74 | CCc1nccn1CCCNC(=O)c1cnn(-c2ccccc2OC)c1 | -17.1%
75 | O=C1CCC2(CCOC2)CN1CCCOc1cccnc1 (stereo not given) | -16.1%
76 | CCCc1ccc(CN2CCC3(CCC(=O)N(CCO)C3)CC2)o1 | -6.29%
77 | CCC(=O)N1CCCC(C(=O)N2CCN(c3cnn(C)c(=O)c3)CC2)C1 (stereo not given) | 3.98%
78 | Cc1ccc(Cl)c(C(C(=O)O)N(C)Cc2cnn(C)c2)c1 (stereo not given) | -11%
79 | O=C(c1cccc(Cl)c1F)N1CCOC2(CNCCOC2)C1 (stereo not given) | -2.06%
80 | CN(Cc1ccccc1Cl)C(=O)c1cc(CN2CCC(O)CC2)on1 | 0.0227%
81 | Cc1ccc2nc(C3CCCN3Cc3nnc(C)s3)[nH]c2c1 (stereo not given) | -2.82%
82 | Cc1oc(C(=O)O)cc1S(=O)(=O)Nc1cc(Br)ccc1F | -3.46%
83 | Cc1noc(NC(=O)c2ccc(C#N)cc2)n1 | -5.32%
84 | NC(=O)C1CCN(C(=O)c2ccn(-c3cccc(Cl)c3)n2)C1 (stereo not given) | -0.433%
85 | Cc1ccc(C(=O)NS(=O)(=O)c2cc(F)ccc2F)c(=O)[nH]1 | -1.73%
86 | O=C(NCCn1ccnc1)N1CCCC1c1ccc2c(c1)OCCO2 (stereo not given) | -8.16%
87 | COCc1ccccc1CNC(=O)CN1CCCC1c1noc(C)n1 (stereo not given) | 1.13%
88 | Cc1nc(CCNCc2c(C)nn(C)c2N2CCOCC2)cs1 | -11.5%

Row | Compound | cytotoxicity at 10 µM
89 | COc1c(C)cnc(CN2CCCC(Cn3nc(C)nc3C)C2)c1C (stereo not given) | 2.37%
90 | Cc1n[nH]c(C2CN(C(=O)c3cc4c(s3)CCCC4)CCO2)n1 (stereo not given) | -14.9%
91 | Cc1cc(C(=O)N2CCN(Cc3ccsc3)CC2)c(C)n1C1CC1 | -1.94%
92 | Cc1ccc(CNC(=O)CN2CCCCC2Cn2cncn2)s1 (stereo not given) | 1.8%
93 | Cn1cnc2c1CCN(CCCS(=O)(=O)c1ccccc1)C2 | -7.54%
94 | Cc1cnn(CC2CN(CCc3cccs3)CCO2)c1 (stereo not given) | -14.2%
95 | Cc1cc(C)n(CC2CN(CC(=O)NCc3ccccn3)CCO2)n1 (stereo not given) | -5.07%
96 | Cc1n[nH]c(C)c1C1COCCN1C(=O)c1ccccc1 (stereo not given) | -3.94%
97 | O=C(COc1ccc(C(F)(F)F)cc1)NS(=O)(=O)c1cccnc1 | -7.44%
98 | Cn1cc(-c2nc(CN3CCN(CCO)CC3)cs2)cn1 | -2.66%
99 | Cc1c(C(=O)N2CCOCC2)n(C)c2ccc(Cl)cc12 | -0.244%
100 | CCNC(=O)[C@@H]1CCCN1[C@@H](C(=O)NC)c1ccccc1 | 7.77%
101 | Cn1nc(C2CCCN(Cc3cccs3)C2)c2nccnc21 (stereo not given) | 4.2%
102 | COCCNC(=O)[C@H]1C[C@@H]2CCN(Cc3ccncc3)C[C@H]2O1 | 2.6%
103 | O=C([C@@H]1C[C@H]2[C@H](CCN2Cc2nccs2)O1)N1CCOCC1 | -8.66%
104 | O=C([C@H]1CC[C@@H]2[C@@H](CCN2Cc2nccs2)O1)N1CCOCC1 | -0.891%
105 | CN1CCC(c2nnc3ccc(C(=O)NC4CCCC4)cn23)C1 (stereo not given) | -1.37%
106 | COCC1CC2(CCN(Cc3ccoc3)CC2)CN1C(C)C (stereo not given) | 0.803%
107 | CNC(=O)[C@@H](c1ccccc1)N1CCC[C@H]1C(=O)NCc1cccnc1 | 2.38%
108 | CC(=O)N1CC(=O)N(c2ccccc2)CC12CCN(Cc1nccs1)C2 (stereo not given) | -2.23%
109 | COCCOCC1(CNCc2ccc(OC)cc2)C[C@@H](O)[C@@H](O)C1 (stereo not given in full) | -7.46%
110 | Cc1cc(C(=O)NC2CCC3(CCC(=O)N3CC3CC3)CC2)no1 (stereo not given) | -0.39%
